Experimental data as given in ChEMBL document CHEMBL4330127, “Discovery of Novel Pyruvate Dehydrogenase Kinase 4 Inhibitors for Potential Oral Treatment of Metabolic Diseases” (J Med Chem, 2019).
Activity calls are given as the source filed them. No cut-off for these calls is given here.

What was measured:
[1] = Half life in human liver microsomes at 1 uM preincubated for 5 mins followed by NADPH/UDPGA addition by LC-MS/MS analysis; type: ADME, Microsome
Outline: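 Pooled human liver microsomes (1.0 mg/mL) were preincubated with substrate (1 μM) at 37 °C for 5 min. NADPH and UDPGA were added and samples taken at 10, 20, 40 and 60 min. Reactions were quenched with acetonitrile, centrifuged, and the supernatant quantified by LC-MS/MS. Buspirone served as positive control.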

[2] = Drug metabolism in human liver microsomes assessed as hydroxyl metabolite formation at 100 uM preincubated for 5 mins followed by NADPH/UDPGA addition and measured up to 2 hrs by LC-MS/MS analysis; type: ADME, Microsome
Outline: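 Pooled human liver microsomes (1.0 mg/mL) were mixed with alamethicin (25 μg/mg protein) and kept on ice for 15 min. Substrate (100 μM) was added and the mix preincubated 5 min at 37 °C. NADPH (1.3 mM) and UDPGA (5 mM) were then added and incubation ran 2 h with agitation. The reaction was stopped with ice-cold acetonitrile, centrifuged, and the supernatant analysed by LC-MS/MS (ESI positive, transition 358.2 → 84.1).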

[3] = target: Cytochrome P450 2C9 (Homo sapiens, UniProt P11712); test: Inhibition of CYP2C9 in human liver microsomes assessed as reduction in tolbutamide 4-hydroxylation by tandem mass spectrometry analysis; type: ADME
Cytochrome P450 2C9, sequence (P11712 whole entry): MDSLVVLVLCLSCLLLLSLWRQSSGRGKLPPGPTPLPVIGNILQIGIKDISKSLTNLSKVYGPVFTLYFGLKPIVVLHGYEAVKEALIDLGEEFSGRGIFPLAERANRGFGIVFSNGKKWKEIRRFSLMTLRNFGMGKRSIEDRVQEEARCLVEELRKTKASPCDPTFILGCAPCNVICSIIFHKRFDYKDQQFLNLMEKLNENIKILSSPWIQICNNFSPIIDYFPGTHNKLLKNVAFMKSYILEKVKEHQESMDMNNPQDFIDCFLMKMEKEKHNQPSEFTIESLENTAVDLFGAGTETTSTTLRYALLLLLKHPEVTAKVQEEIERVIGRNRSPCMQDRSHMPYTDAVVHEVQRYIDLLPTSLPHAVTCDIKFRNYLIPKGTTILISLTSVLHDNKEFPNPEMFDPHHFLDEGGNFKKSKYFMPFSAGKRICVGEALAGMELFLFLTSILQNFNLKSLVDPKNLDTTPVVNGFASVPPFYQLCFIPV
Outline: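 Pooled human liver microsomes incubated with compound at 0–50 μM final; CYP probe activities (phenacetin O-deethylation for 1A2, tolbutamide 4-hydroxylation for 2C9, omeprazole hydroxylation for 2C19, dextromethorphan O-demethylation for 2D6) run as a cocktail incubation and quantified by tandem MS; duplicates; IC50 derived.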

[4] = AUCt in rat at 5 mg/kg, iv; type: ADME, organism-based; settings: in vivo
Outline: (§1)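 Male rats given a single dose, 5 mg/kg intravenously or 10 mg/kg orally. Plasma PK parameters were reported as mean ± SD: AUCt, AUC∞, Cmax, Tmax, T1/2, CL, Vss and oral bioavailability F.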

[5] = Volume of distribution at steady state in rat at 5 mg/kg, iv; type: ADME, organism-based; settings: in vivo, read-out: Vdss
[6] = Cmax in rat at 10 mg/kg, po; type: ADME, organism-based; design: dose 10 mg/kg, route oral; settings: in vivo; outline: as §1
[7] = Half life in rat at 10 mg/kg, po; type: ADME, organism-based; settings: in vivo; outline: as §1
[8] = AUCt in rat at 10 mg/kg, po; type: ADME, organism-based; settings: in vivo; outline: as §1
[9] = AUC (0 to infinity) in rat at 10 mg/kg, po; type: ADME, organism-based; design: dose 10 mg/kg, route oral, time infinity; settings: in vivo; outline: as §1
[10] = tested on: Mus musculus; test: Antidiabetic activity in high-fat diet induced obese C57BL/6J mouse assessed as reduction in blood glucose level at 100 mg/kg, po administered for 1 week starting from week 4 post high fat diet followed by glucose challenge and measured up to 120 mins by IPGTT; type: functional, organism-based
Outline: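 Eight-week-old C57BL/6J mice were fed a high-fat diet (60% kcal fat, 0.5% cholesterol, 10% fructose) for 4 weeks. From week 4 they were dosed orally for 1 week (n = 6 per group), with sitagliptin 10 mg/kg as comparator. An intraperitoneal glucose tolerance test (1.5 g/kg glucose) followed, and the area under the curve was calculated.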

[11] = tested on: Mast cell; test: Inhibition of degranulation in IgE-labeled bone marrow-derived mast cells (unknown origin) assessed as reduction in beta-hexosaminidase release by measuring absorbance at 20 uM preincubated for 1 hr followed by HSA stimulation and measured after 15 mins (reference value: 0.26 +/- 0.025); type: functional
[12] = tested on: HCT-116; test: Induction of apoptosis in human HCT116 cells assessed as increase in cleaved caspase-3 expression at 10 to 50 uM after 24 hrs by Western blot analysis; type: functional, cell-based
Outline: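 HCT116 and RKO cells given a range of compound doses for 24 h; lysates probed by Western blot for apoptosis-related proteins (p53, BAX, BCLxL).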

[13] = tested on: HCT-116; test: Antiproliferative activity against human HCT116 cells up to 50 uM up to 72 hrs by CCK8 assay; type: functional, cell-based
Outline: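 HCT116 and RKO cells were treated with compound alone or with oxaliplatin and grown for 0–72 h. Viability was read by CCK-8 colorimetry at 450 nm.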

[14] = tested on: HCT-116; test: Induction of apoptosis in human HCT116 cells after 24 hrs by Annexin V/propidium iodide staining based flow cytometry; type: functional, cell-based
[15] = tested on: HCT-116; test: Induction of apoptosis in human HCT116 cells assessed as early apoptotic cells at 25 uM after 24 hrs by Annexin V/propidium iodide staining based flow cytometry (reference value: 4.36%); type: functional
[16] = tested on: HCT-116; test: Induction of apoptosis in human HCT116 cells assessed as necrotic cells at 25 uM after 24 hrs by Annexin V/propidium iodide staining based flow cytometry (reference value: 2.92%); type: functional
[17] = tested on: HCT-116; test: Induction of apoptosis in human HCT116 cells assessed as late apoptotic cells at 50 uM after 24 hrs by Annexin V/propidium iodide staining based flow cytometry (reference value: 8.36%); type: functional
[18] = tested on: HCT-116; test: Induction of apoptosis in human HCT116 cells assessed as late apoptotic cells at 25 uM after 24 hrs in presence of oxaliplatin by Annexin V/propidium iodide staining based flow cytometry (reference value: 14.2%); type: functional
[19] = tested on: HCT-116; test: Cell cycle arrest in human HCT116 cells assessed as accumulation at G1/G0 phase at 50 uM after 24 hrs propidium iodide staining based flow cytometry (reference value: 42%); type: functional
Outline: (§2)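 HCT116 and RKO cells were treated with compound alone or with oxaliplatin for 24 h before harvest. Cells were stained with propidium iodide, and DNA content was analysed by flow cytometry. Cell-cycle phase populations, including sub-G1, are given as percentages.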

[20] = tested on: HCT-116; test: Cell cycle arrest in human HCT116 cells assessed as accumulation at G2/M phase at 50 uM after 24 hrs propidium iodide staining based flow cytometry (reference value: 22.2%); type: functional; outline: as §2
[21] = tested on: HCT-116; test: Cell cycle arrest in human HCT116 cells assessed as accumulation at sub-G1 phase at 25 uM after 24 hrs in presence of oxaliplatin propidium iodide staining based flow cytometry (reference value: 25.1%); type: functional; outline: as §2
[22] = tested on: RKO; test: Induction of apoptosis in human RKO cells assessed as early apoptotic cells at 10 uM after 24 hrs by Annexin V/propidium iodide staining based flow cytometry (reference value: 9.62%); type: functional
[23] = tested on: RKO; test: Induction of apoptosis in human RKO cells assessed as early apoptotic cells at 25 uM after 24 hrs by Annexin V/propidium iodide staining based flow cytometry (reference value: 9.62%); type: functional
[24] = tested on: RKO; test: Induction of apoptosis in human RKO cells assessed as necrotic cells at 50 uM after 24 hrs by Annexin V/propidium iodide staining based flow cytometry (reference value: 0.56%); type: functional
[25] = tested on: RKO; test: Cell cycle arrest in human RKO cells assessed as accumulation at sub-G1 phase at 10 uM after 24 hrs propidium iodide staining based flow cytometry (reference value: 17.6%); type: functional
[26] = tested on: RKO; test: Cell cycle arrest in human RKO cells assessed as accumulation at S phase at 10 uM after 24 hrs propidium iodide staining based flow cytometry (reference value: 19.2%); type: functional
[27] = tested on: RKO; test: Cell cycle arrest in human RKO cells assessed as accumulation at G1/G0 phase at 25 uM after 24 hrs in presence of oxaliplatin propidium iodide staining based flow cytometry (reference value: 44.3%); type: functional; outline: as §2
[28] = target: [Pyruvate dehydrogenase (acetyl-transferring)] kinase isozyme 4, mitochondrial (Homo sapiens, UniProt Q16654); test: Inhibition of PDK4 (unknown origin) at 10 uM relative to control
[Pyruvate dehydrogenase (acetyl-transferring)] kinase isozyme 4, mitochondrial, sequence (Q16654 whole entry, looked up): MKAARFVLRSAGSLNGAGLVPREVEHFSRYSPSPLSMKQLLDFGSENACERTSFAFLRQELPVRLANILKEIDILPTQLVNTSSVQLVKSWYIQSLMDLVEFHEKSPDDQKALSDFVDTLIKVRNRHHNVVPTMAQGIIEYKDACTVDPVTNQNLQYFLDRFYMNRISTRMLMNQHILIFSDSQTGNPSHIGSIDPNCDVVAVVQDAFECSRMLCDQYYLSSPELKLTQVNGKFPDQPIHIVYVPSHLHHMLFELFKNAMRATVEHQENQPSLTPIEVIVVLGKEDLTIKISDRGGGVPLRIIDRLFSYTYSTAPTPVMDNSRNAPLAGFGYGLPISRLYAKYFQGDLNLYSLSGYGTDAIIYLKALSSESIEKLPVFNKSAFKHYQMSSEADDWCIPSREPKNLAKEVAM

In the case of `Cl.O=C1c2ccccc2C(=O)c2c1cccc2-c1cnn(C2CCNCC2)c1`, the half-life at 1 µM [1] is reported as > 1 h, the Drug metabolism [2] is reported as “Metabolite_Detected” and the IC50 [3] is reported as > 50 µM. For the same molecule, the AUC(0-t) [4] was 7020 ng·h/mL, the Vd [5] was 5.52 L/kg and the Cmax [6] was 565 ng/mL. The half-life [7] was 21.6 h, the AUC(0-t) [8] was 8920 ng·h/mL and the AUC(0-inf) [9] was 18500 ng·h/mL. For the same molecule, the Activity [10] was “Active”, the OD [11] was 0.126 and the Activity [12] was “Active”. The Activity [13] was “Active”, the Activity [14] was “Dose-dependent effect” and the Activity [15] was 7.1%. For the same molecule, the Activity [16] was 19.6%, the Activity [17] was 54.5% and the Activity [18] was 21.8%. For the same molecule, the Activity [19] was 11.2%, the Activity [20] was 5.3% and the Activity [21] was 36%. It also gave an Activity [22] of 5.2%, an Activity [23] of 19.3% and an Activity [24] of 0.006%. The Activity [25] was 21.4%, the Activity [26] was 13.8% and the Activity [27] was 8.2%. It also gave an inhibition [28] of 50.1%.
